# Where two headings read alike, the source gives them in different places.
# How the values were obtained:
# [1] = system: Male Sprague Dawley rats; assay: Intracranial self-stimulation; format: in vivo, rat; settings: i.p., measured for 1 hr; for Effect on ICSS thresholds: butorphan 0.25-4.0 mg/kg, 8 1.0-30.0 mg/kg
# In short: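 Rats carried monopolar electrodes in the medial forebrain bundle (lateral hypothalamus). They were trained on FR1 at 141 Hz (500 ms trains) by the rate-frequency method until thresholds were stable (±10%, 4 days); N=6 per cohort. Baseline was the mean of the last two of three 15-min functions. Ascending i.p. doses were given in 20% DMSO/water or 0.9% saline, then four 15-min trials. Output was percent of baseline, by two-way repeated-measures ANOVA with Tukey.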
# [2] = system: rats; settings: ref 10b; cited from earlier work
# [3] = system: morphine dependent monkeys; settings: more potent (in contrast to cyclorphan); cited from earlier work
# [4] = system: mice; settings: cited from earlier work
# [5] = target: T1, human KOR (Homo sapiens, UniProt P41145); settings: cited from earlier work
# T1 sequence (P41145 whole entry): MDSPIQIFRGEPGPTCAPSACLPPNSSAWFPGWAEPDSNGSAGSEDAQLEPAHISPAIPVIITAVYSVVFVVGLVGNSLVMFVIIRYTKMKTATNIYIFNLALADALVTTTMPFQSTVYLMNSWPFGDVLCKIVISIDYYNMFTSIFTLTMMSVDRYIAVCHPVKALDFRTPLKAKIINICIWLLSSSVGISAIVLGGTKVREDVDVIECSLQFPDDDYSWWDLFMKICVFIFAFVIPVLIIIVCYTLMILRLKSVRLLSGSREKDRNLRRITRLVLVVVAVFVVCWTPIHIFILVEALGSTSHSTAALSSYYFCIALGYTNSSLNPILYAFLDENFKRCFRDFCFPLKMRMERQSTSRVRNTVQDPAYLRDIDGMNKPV
# [6] = target: T2, human MOR (Homo sapiens, UniProt P35372); settings: from [35S]GTPγS stimulation and inhibition data; cited from earlier work
# T2 sequence (P35372 whole entry): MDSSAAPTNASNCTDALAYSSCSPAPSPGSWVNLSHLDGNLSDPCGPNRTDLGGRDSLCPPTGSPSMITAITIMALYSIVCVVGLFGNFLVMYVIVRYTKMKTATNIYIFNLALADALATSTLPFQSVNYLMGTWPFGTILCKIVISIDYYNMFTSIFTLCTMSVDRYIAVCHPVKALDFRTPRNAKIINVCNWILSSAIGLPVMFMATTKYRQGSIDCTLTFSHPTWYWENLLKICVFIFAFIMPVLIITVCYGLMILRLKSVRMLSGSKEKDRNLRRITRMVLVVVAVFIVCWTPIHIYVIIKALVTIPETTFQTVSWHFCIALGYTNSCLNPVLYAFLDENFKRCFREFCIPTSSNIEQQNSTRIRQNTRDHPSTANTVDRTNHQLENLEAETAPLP
# [7] = target: T1, human KOR; settings: from [35S]GTPγS stimulation and inhibition data; cited from earlier work
# [8] = target: T2, human MOR; assay: Stimulation/inhibition of [35S]GTPγS binding mediated by the MOR; format: biochemical; settings: from [35S]GTPγS stimulation and inhibition data
# In short: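 Membranes from CHO cells stably expressing human MOR (7.5 μg protein/tube) were incubated 60 min at 30 °C with 12 test compound concentrations in 50 mM Tris–HCl, 3 mM MgCl2, 100 mM NaCl, 0.2 mM EGTA, pH 7.4, plus 3 μM GDP and 80 pmol [35S]GTPγS. Antagonist mode used 200 nM DAMGO. Nonspecific binding was defined with 10 μM GTPγS. Filter-bound counts were given as % stimulation over basal; at least three experiments in triplicate.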
# [9] = target: T1, human KOR; assay: Stimulation/inhibition of [35S]GTPγS binding mediated by the KOR; format: biochemical; settings: from [35S]GTPγS stimulation and inhibition data
# In short: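 CHO membranes stably expressing human KOR (15 μg protein/tube) were incubated 60 min at 30 °C with 12 concentrations of test compound in 50 mM Tris–HCl, 3 mM MgCl2, 100 mM NaCl, 0.2 mM EGTA, pH 7.4, with 3 μM GDP and […] [35S]GTPγS. Antagonism was tested against 30 nM U50,488. Nonspecific binding used 10 μM GTPγS. After filtration and counting, results were expressed as % stimulation over basal; ≥3 experiments, triplicate.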
# [10] = system: rhesus monkeys; settings: cited from earlier work
smiles,measurement,setting,value
Oc1ccc2c(c1)[C@@]13CCCC[C@H]1[C@@H](C2)N(CC1CCC1)CC3 [Butorphan],Effect on maximum rates of responding,[1]; 4.0 mg/kg,significantly decreased rates of responding
same,Effect on ICSS thresholds,[1],no significant effect
same,Antinociception in the warm-water tail flick test,[2],full antinociception
same,Potency in suppressing abstinence,[3],40 times
CCNc1nc2cc3c(cc2s1)C[C@@H]1[C@@H]2CCCC[C@]32CCN1CC1CC1 [Compound 1c],Effect on morphine sensitization,[4],inhibited morphine sensitization
COc1ccc2c(c1)[C@]13CCN(CC4CC4)[C@H](C2)[C@@H]1Cc1sc(N)nc1C3 [Compound 7],Selectivity δ/κ,[5]; ratio of Ki values,7
same,Pharmacological properties at the MOR (agonist/antagonist),[6],agonist and antagonist properties
same,Pharmacological properties at the KOR (agonist/antagonist),[7],full agonists
Nc1nc2c(s1)C[C@H]1[C@H]3Cc4ccc(O)cc4[C@@]1(CCN3CC1CC1)C2 [Compound 8],Effect on ICSS thresholds,[1],no significant effect
same,Ki,"[5]; read-out: Ki [3H]U69,593 (κ), CHO membranes, human KOR, ± SEM",0.072 ± 0.0039 nM
same,Pharmacological properties at the KOR (agonist/antagonist),[7],both agonist and antagonist properties
"COc1ccc2c(c1)[C@]13CCN(CC4CC4)[C@H](C2)[C@@H]1Cc1sc(NC(C)=O)nc1C3 [Compound 10, 6,7-(2-N-Acetyl)aminothiazolo-N-cyclopropylmethyl-3-methoxymorphinan]",Pharmacological properties at the MOR (agonist/antagonist),[8],agonist and antagonist properties
same,Pharmacological properties at the KOR (agonist/antagonist),[9],full agonists
"CNc1nc2c(s1)C[C@H]1[C@H]3Cc4ccc(OC)cc4[C@@]1(CCN3CC1CC1)C2 [Compound 11, 6,7-(2-N-Methyl)aminothiazolo-N-cyclopropylmethyl-3-methoxymorphinan]",Pharmacological properties at the MOR (agonist/antagonist),[8],agonist and antagonist properties
same,Pharmacological properties at the KOR (agonist/antagonist),[9],full agonists
Oc1ccc2c(c1)[C@@]13CCCC[C@H]1[C@@H](C2)N(CC1CC1)CC3 [Cyclorphan],Effect on cocaine self-administration,[10],reduced cocaine self-administration
same,Antinociception in the warm-water tail flick test,[2],partial effect
